For this experiment, the target named is human DDR1 (Homo sapiens, UniProt Q08345). In words: Off-chip Mobility Shift Assay. The format is biochemical. The procedure, abridged:
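Carried out by a contract kinase profiling service, with details in the Supporting Information. IC50 (50 % inhibition) was read from semi-logarithmic dose-response plots of the test compound. Each value is the mean of duplicate samples.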

We go through 1 compound from publication PMC8048584 (Chemmedchem, 2021).

human DDR1, sequence (Q08345 19-913): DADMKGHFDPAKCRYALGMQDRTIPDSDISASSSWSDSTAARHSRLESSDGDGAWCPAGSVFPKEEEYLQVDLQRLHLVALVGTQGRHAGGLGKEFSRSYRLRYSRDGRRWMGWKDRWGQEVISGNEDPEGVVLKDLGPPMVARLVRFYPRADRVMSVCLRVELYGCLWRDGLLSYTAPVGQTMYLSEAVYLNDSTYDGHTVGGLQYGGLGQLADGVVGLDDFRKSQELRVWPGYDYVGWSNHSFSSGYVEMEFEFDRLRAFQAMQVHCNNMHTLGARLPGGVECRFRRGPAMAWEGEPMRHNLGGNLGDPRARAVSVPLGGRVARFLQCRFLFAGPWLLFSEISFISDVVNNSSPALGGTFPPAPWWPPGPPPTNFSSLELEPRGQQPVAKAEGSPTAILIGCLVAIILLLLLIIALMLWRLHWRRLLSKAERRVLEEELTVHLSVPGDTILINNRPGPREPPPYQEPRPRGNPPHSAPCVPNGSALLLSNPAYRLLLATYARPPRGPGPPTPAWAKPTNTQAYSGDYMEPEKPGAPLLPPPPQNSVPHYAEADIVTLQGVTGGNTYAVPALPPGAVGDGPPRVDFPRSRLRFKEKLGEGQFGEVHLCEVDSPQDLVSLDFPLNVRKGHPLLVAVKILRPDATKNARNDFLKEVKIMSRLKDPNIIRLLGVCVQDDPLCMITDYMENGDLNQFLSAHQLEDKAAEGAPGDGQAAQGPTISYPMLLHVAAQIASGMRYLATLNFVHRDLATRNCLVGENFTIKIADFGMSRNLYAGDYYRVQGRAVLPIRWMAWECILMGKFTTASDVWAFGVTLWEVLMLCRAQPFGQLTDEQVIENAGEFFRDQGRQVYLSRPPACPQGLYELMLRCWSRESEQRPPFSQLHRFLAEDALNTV

For the compound `O=C(Nc1ccc(Cl)c(COc2cccnc2)c1)c1cccc(C(F)(F)F)c1` [Compound 3, N‐(4‐chloro‐3‐((pyridin‐3‐yloxy)methyl)phenyl)‐3‐(trifluoromethyl)benzamide], the IC50 came out at 92.5 nM.

Usually IC50 stands for the point on the concentration scale where inhibition reaches its midpoint.
